# Legend:
# [1] = AUC(infinity) in C57BL/6N mouse treated with JM6 (containing <0.4% Ro-61-8048) at 9 mg/kg, po and Ro-61-8048 at 1 mg/kg, po drugs administered via gavage by LC-MS/MS analysis; assay type: ADME, organism-based; set-up: dose 9 mg/kg, time infinity, route oral; conditions: plasma
# Summary of the method: (§1)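 Male C57BL/6N mice were dosed by oral gavage at 10 mL/kg with a fine suspension in 10% hydroxypropyl-β-cyclodextrin in 50 mM phosphate buffer, pH 7. Plasma was taken at non-serial time points (n=3 per time point), extracted with 0.1% formic acid in acetonitrile containing diclofenac as internal standard, and quantified by UPLC-MS/MS. Composite non-compartmental parameters came from mean concentrations; AUClast by linear trapezoid, kel from at least three terminal points.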
# [2] = Cmax in C57BL/6N mouse treated with JM6 (containing <0.4% Ro-61-8048) at 9 mg/kg, po and Ro-61-8048 at 1 mg/kg, po drugs administered via gavage by LC-MS/MS analysis; assay type: ADME, organism-based; set-up: dose 9 mg/kg, route oral; conditions: in vivo; summary of the method: as §1
# [3] = test system: Mus musculus; test: Dose normalised Cmax in C57BL/6N mouse treated with JM6 (containing <0.4% Ro-61-8048) at 9 mg/kg, po and Ro-61-8048 at 1 mg/kg, po drugs administered via gavage by LC-MS/MS analysis; assay type: ADME, organism-based; conditions: in vivo; summary of the method: as §1
# [4] = Half life in C57BL/6N mouse treated with JM6 (containing <0.4% Ro-61-8048) at 9 mg/kg, po and Ro-61-8048 at 1 mg/kg, po drugs administered via gavage by LC-MS/MS analysis; assay type: ADME, organism-based; conditions: in vivo; summary of the method: as §1
# [5] = AUClast in C57BL/6N mouse treated with JM6 (containing <0.4% Ro-61-8048) at 10 mg/kg, po and Ro-61-8048 at 0.05 mg/kg, po drugs administered via gavage by LC-MS/MS analysis; assay type: ADME, organism-based; set-up: dose 10 mg/kg, time 0 - last, route oral; conditions: plasma; summary of the method: as §1
# [6] = AUC(infinity) in C57BL/6N mouse treated with JM6 (containing <0.4% Ro-61-8048) at 10 mg/kg, po and Ro-61-8048 at 0.05 mg/kg, po drugs administered via gavage by LC-MS/MS analysis; assay type: ADME, organism-based; set-up: dose 10 mg/kg, route oral, time infinity; conditions: plasma; summary of the method: as §1
# [7] = test system: Mus musculus; test: Dose normalised AUC in C57BL/6N mouse treated with JM6 (containing <0.4% Ro-61-8048) at 10 mg/kg, po and Ro-61-8048 at 0.05 mg/kg, po drugs administered via gavage by LC-MS/MS analysis; assay type: ADME, organism-based; conditions: in vivo; summary of the method: as §1
# [8] = Oral bioavailability in C57BL/6N mouse treated with JM6 (containing <0.4% Ro-61-8048) at 10 mg/kg and Ro-61-8048 at 0.05 mg/kg drugs administered via gavage by LC-MS/MS analysis; assay type: ADME, organism-based; conditions: in vivo
# Summary of the method: (§2)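 Male C57BL/6N mice dosed by oral gavage (10 mL/kg) as fine suspensions in 10% hydroxypropyl-β-cyclodextrin in 50 mM phosphate buffer pH 7; dose formulations verified by LC-MS/MS. Plasma analysed by LC-MS/MS; composite non-compartmental parameters from mean concentrations (n=3 per time point), C0 set to zero. %F = dose-normalised po AUCinf over dose-normalised iv AUCinf, only within linear range.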
# [9] = Cmax in C57BL/6N mouse treated with JM6 (containing <0.4% Ro-61-8048) at 10 mg/kg, po and Ro-61-8048 at 0.05 mg/kg, po drugs administered via gavage by LC-MS/MS analysis; assay type: ADME, organism-based; set-up: dose 10 mg/kg, route oral; conditions: in vivo; summary of the method: as §1
# [10] = Tmax in C57BL/6N mouse treated with JM6 (containing <0.4% Ro-61-8048) at 10 mg/kg, po and Ro-61-8048 at 0.05 mg/kg, po drugs administered via gavage by LC-MS/MS analysis; assay type: ADME, organism-based; conditions: in vivo; summary of the method: as §2
# [11] = Half life in C57BL/6N mouse treated with JM6 (containing <0.4% Ro-61-8048) at 10 mg/kg, po and Ro-61-8048 at 0.05 mg/kg, po drugs administered via gavage by LC-MS/MS analysis; assay type: ADME, organism-based; conditions: in vivo; summary of the method: as §1
# [12] = Metabolic stability in human liver microsomes assessed as half life at 5 uM after 5 to 40 mins by LC-MS/MS analysis; assay type: ADME
# [13] = Apparent permeability from apical to basolateral side in MDCK2 cells at 10 uM after 1 hr by LC-MS/MS analysis; assay type: ADME, cell-based, Canis lupus familiaris, MDCK-II; conditions: dog
# Summary of the method: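 MDCKII wild-type or MDR1 monolayers were grown 3 days on Transwells after seeding at 2×10^5 cells/well. Compound at 10 µM in HBSS with 25 mM HEPES, pH 7.4, was added apically or basolaterally in duplicate, with Lucifer Yellow as an integrity marker (wells above 100 nm/s rejected).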
# [14] = Efflux ratio of permeability from basolateral to apical side over apical to basolateral side in MDCK2 cells at 10 uM after 1 hr by LC-MS/MS analysis; assay type: ADME, cell-based, Canis lupus familiaris, MDCK-II; conditions: dog
# Summary of the method: (§3)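 MDCKII wild-type and MDR1 cells grown on Transwells 3 days at 2×10^5 cells/well. Compound 10 μM in HBSS with 25 mM HEPES pH 7.4, added apical or basolateral in duplicate, 1 h at 37 °C. Lucifer Yellow monitored monolayer integrity; wells above 100 nm/s rejected. Both chambers sampled, LC-MS/MS; Papp A>B and B>A, ratio B>A:A>B.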
# [15] = test system: MDR1; test: Efflux ratio of permeability from basolateral to apical side over apical to basolateral side in MDCK2-MDR1 cells at 10 uM after 1 hr by LC-MS/MS analysis; assay type: ADME, cell-based, Canis lupus familiaris; conditions: dog, MDCK-MDR1; summary of the method: as §3
# [16] = test system: Mus musculus; test: Dose normalised AUC in C57BL/6N mouse treated with JM6 (containing <0.4% Ro-61-8048) at 50 mg/kg, po and Ro-61-8048 at 0.05 mg/kg, po drugs administered via gavage by LC-MS/MS analysis; assay type: ADME, organism-based; conditions: in vivo; summary of the method: as §1
# [17] = test system: Mus musculus; test: Dose normalised Cmax in C57BL/6N mouse treated with JM6 (containing <0.4% Ro-61-8048) at 50 mg/kg, po and Ro-61-8048 at 0.05 mg/kg, po drugs administered via gavage by LC-MS/MS analysis; assay type: ADME, organism-based; conditions: in vivo; summary of the method: as §1
# [18] = Metabolic stability in mouse plasma assessed as half life at 5 uM after 10 to 1440 mins by LC-MS/MS analysis; assay type: ADME, cell-free
# [19] = target: Kynurenine 3-monooxygenase (Mus musculus, UniProt Q91WN4); test: Inhibition of C57BL/6J mouse KMO assessed as 3-hydroxykynurenine formation preincubated for 5 mins using 100 uM kynurenine as substrate by LC-MS/MS analysis
# Summary of the method: (§4)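 Liver mitochondrial KMO preparation (mouse C57 BL/6J, rat Wistar, human) at 0.3 mg protein/mL in 100 mM potassium phosphate pH 7.4 with 200 µM NADPH, 0.4 U/mL G6PDH, 3 mM glucose 6-phosphate. Compound pre-incubated 5 min at 25°C, then 100 µM kynurenine added; 40 min (rodent) or 60 min (human). Stopped with TCA; 3-hydroxykynurenine by LC-MS/MS. IC50 from 8-point 3-fold dilutions (top 3 or 30 µM), triplicates, n≥2 runs.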
# [20] = target: Kynurenine 3-monooxygenase (Homo sapiens, UniProt O15229); test: Inhibition of human KMO assessed as 3-hydroxykynurenine formation preincubated for 5 mins using 100 uM kynurenine as substrate by LC-MS/MS analysis; summary of the method: as §4
# [21] = Hepatic extraction ratio in human Hepatocyte at 1 uM after 10 to 90 mins by LC-MS/MS analysis; assay type: ADME, cell-based; conditions: hepatocytes, read-out: ERH
# Chain of Kynurenine 3-monooxygenase (Homo sapiens, UniProt O15229) (O15229 whole entry): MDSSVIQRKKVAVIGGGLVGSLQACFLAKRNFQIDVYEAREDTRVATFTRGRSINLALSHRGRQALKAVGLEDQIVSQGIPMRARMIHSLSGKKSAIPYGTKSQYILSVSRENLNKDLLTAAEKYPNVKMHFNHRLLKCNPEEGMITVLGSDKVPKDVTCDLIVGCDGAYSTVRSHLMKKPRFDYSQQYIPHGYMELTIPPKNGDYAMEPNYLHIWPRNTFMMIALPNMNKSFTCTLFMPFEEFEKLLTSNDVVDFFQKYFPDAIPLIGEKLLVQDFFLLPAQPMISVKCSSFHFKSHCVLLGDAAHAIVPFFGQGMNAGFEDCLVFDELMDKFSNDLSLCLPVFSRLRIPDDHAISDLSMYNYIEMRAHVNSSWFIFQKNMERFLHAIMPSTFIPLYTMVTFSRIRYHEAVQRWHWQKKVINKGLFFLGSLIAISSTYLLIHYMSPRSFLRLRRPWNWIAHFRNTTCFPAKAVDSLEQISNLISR
# Chain of Kynurenine 3-monooxygenase (Mus musculus, UniProt Q91WN4) (Q91WN4 whole entry): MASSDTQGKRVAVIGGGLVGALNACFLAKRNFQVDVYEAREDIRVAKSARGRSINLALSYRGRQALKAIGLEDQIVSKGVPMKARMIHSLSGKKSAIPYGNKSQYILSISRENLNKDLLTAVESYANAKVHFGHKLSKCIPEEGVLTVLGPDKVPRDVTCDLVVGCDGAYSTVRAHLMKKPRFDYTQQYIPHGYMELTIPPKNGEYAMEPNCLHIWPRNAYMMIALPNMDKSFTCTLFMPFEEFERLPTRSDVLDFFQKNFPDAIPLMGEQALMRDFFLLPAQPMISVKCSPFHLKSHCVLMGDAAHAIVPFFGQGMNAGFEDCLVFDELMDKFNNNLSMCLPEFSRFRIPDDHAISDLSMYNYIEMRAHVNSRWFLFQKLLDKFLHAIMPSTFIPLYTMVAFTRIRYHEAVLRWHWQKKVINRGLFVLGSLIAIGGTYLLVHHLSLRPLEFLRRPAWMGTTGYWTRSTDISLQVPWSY
AUC(0-inf) [1] [µM·h],Cmax [2] [nM],Cmax/dose [3] [nM],half-life [4] [h],AUC(0-t) [5] [µM·h],AUC(0-inf) [6] [µM·h],AUC/dose [7] [nM·kg·h/mg],bioavailability [8] [%],Cmax [9] [nM],Tmax [10] [h],half-life [11] [h],half-life at 5 µM [12] [h],"efflux ratio at 1 h, 10 µM [15]",AUC/dose [16] [nM·kg·h/mg],Cmax/dose [17] [nM],half-life at 5 µM [18] [h],IC50 [19] [µM],IC50 [20] [µM],hepatic extraction ratio at 1 µM [21],Compound,further results
110,17000,21000,4.4,4.9,5.2,100000,80,530,1,5.8,0.2,3.2,160000,160000,> 24,0.09,0.17,0.8,COc1ccc(S(=O)(=O)Nc2nc(-c3cccc([N+](=O)[O-])c3)cs2)cc1OC,"Papp A→B at 1 h, 10 µM ([13]; MDCK): 17 ×10⁻⁶ cm/s; efflux ratio at 1 h, 10 µM ([14]; MDCK): 0.8"
1.1,1000,110,0.7,1.3,1.3,130,13,1900,0.5,0.7,> 1.62,60,190,190,> 24,20,11,0.67,COc1ccc(S(=O)(=O)Nc2nc(-c3cccc([N+](=O)[O-])c3)c(CN3CCCCC3)s2)cc1OC,"Papp ([13]; mdck-ii, 1 h, 10 µM): 4.7 ×10⁻⁶ cm/s; Ratio ([14]; mdck-ii, 1 h, 10 µM): 5.3"

# From ChEMBL document CHEMBL3526063, “Metabolism and pharmacokinetics of JM6 in mice: JM6 is not a prodrug for Ro-61-8048” (Drug Metab Dispos, 2012)
